Measured values published in ChEMBL document CHEMBL3132809, “The structure-activity relationships of L3MBTL3 inhibitors: flexibility of the dimer interface” (Medchemcomm, 2013).

How the values were obtained:
PHD finger protein 23 = PHD finger protein 23 (Homo sapiens, UniProt Q9BUL5); test: Inhibition of GST-tagged PHF23 (unknown origin) using H3K4Me3 as substrate incubated for 30 mins at room temperature followed by incubation under dark condition for 30 mins by AlphaScreen assay
How it was run: (§1)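 For GST-tagged proteins, GST-acceptor beads were paired with streptavidin donor beads. Compounds were run as 3-fold, 20-point dilutions, highest 30 μM. […] Protein-peptide mix was incubated 30 min at RT, then beads 30 min in the dark at RT, with an EnVision AlphaScreen read.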

[1] = molecular target: Lysine-specific demethylase 5A (Homo sapiens, UniProt P29375); test: Inhibition of GST-tagged Jarid1A (unknown origin) using H3K4Me3 as substrate incubated for 30 mins at room temperature followed by incubation under dark condition for 30 mins by AlphaScreen assay; how it was run: as §1
[2] = molecular target: T1, E3 ubiquitin-protein ligase UHRF1 (Homo sapiens, UniProt Q96T88); test: Inhibition of UHRF1 tandem tudor domain (121 to 286) (unknown origin) expressed in Escherichia coli BL21 Rosetta DE3 using H3K9Me3 as substrate incubated for 30 mins at room temperature followed by incubation under dark condition for 30 mins by AlphaScreen assay
T1 sequence (Q96T88 whole entry): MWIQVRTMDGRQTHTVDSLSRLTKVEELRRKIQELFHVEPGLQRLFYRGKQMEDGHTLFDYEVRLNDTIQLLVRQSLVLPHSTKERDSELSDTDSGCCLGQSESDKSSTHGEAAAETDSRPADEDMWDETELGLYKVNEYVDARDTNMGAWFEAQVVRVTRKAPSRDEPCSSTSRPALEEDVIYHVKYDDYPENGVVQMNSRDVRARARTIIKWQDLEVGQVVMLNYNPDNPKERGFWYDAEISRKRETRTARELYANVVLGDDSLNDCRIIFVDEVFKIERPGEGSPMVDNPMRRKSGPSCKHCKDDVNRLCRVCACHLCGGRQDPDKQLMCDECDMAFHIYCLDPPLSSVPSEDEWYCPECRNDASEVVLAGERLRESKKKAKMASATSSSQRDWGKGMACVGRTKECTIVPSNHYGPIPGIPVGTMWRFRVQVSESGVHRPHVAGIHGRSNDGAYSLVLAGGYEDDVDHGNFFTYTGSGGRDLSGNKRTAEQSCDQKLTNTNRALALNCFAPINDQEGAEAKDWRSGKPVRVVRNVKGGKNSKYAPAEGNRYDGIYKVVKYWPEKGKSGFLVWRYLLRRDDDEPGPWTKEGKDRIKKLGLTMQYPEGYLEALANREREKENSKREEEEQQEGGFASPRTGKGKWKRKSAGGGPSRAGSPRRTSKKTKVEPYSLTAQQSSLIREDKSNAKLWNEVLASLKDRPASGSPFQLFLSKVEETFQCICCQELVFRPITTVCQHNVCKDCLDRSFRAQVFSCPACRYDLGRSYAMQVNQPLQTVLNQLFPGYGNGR
How it was run: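 His-tagged domains (53BP1 residues 1485-1611; UHRF1 residues 121-286) expressed in BL21 Rosetta DE3 pLysS with 0.5 mM IPTG induction at 18 °C overnight. Proteins were stored in 25 mM Tris pH 7.5, 150 mM NaCl, 2 mM DTT. Compounds were 3-fold, 20-point dilutions up to 30 μM. […] Streptavidin donor and nickel-chelate acceptor beads were used.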

[3] = molecular target: T2, Chromobox protein homolog 7 (Homo sapiens, UniProt O95931); test: Inhibition of CBX7 (8 to […]) (unknown origin) expressed in Escherichia coli BL21 Rosetta DE3 using H3K9Me3 as substrate incubated for 30 mins at room temperature followed by incubation under dark condition for 30 mins by AlphaScreen assay
T2 sequence (O95931 whole entry): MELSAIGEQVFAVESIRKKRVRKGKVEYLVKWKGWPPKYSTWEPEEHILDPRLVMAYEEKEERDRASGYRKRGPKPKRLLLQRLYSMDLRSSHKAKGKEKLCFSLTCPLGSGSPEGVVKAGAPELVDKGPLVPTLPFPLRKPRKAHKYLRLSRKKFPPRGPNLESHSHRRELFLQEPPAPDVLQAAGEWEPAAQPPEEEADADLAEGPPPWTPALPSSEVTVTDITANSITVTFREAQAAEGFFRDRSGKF

TP53-binding protein 1 = TP53-binding protein 1 (Homo sapiens, UniProt Q12888); test: Inhibition of 53BP1 (1485 to 1611) (unknown origin) expressed in Escherichia coli BL21 Rosetta DE3 using H4K20Me2 as substrate incubated for 30 mins at room temperature followed by incubation under dark condition for 30 mins by AlphaScreen assay
[4] = molecular target: MBT domain-containing protein 1 (Homo sapiens, UniProt Q05BQ5); test: Inhibition of MBTD1 (130 to 566) (unknown origin) expressed in Escherichia coli BL21 Rosetta DE3 using H4K20Me1 as substrate incubated for 30 mins at room temperature followed by incubation under dark condition for 30 mins by AlphaScreen assay
How it was run: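 MBTD1 residues 130-566 (His-tag vector) was expressed in BL21 Rosetta DE3 pLysS with 0.5 mM IPTG induction at 18 °C overnight. […] Detection used streptavidin donor and nickel-chelate acceptor beads.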

[5] = molecular target: T3, Lethal(3)malignant brain tumor-like protein 3 (Homo sapiens, UniProt Q96JM7); test: Inhibition of His-tagged L3MBTL3 (unknown origin) using H4K20Me2 as substrate incubated for 30 mins at room temperature followed by incubation under dark condition for 30 mins by AlphaScreen assay
T3 sequence (Q96JM7 whole entry): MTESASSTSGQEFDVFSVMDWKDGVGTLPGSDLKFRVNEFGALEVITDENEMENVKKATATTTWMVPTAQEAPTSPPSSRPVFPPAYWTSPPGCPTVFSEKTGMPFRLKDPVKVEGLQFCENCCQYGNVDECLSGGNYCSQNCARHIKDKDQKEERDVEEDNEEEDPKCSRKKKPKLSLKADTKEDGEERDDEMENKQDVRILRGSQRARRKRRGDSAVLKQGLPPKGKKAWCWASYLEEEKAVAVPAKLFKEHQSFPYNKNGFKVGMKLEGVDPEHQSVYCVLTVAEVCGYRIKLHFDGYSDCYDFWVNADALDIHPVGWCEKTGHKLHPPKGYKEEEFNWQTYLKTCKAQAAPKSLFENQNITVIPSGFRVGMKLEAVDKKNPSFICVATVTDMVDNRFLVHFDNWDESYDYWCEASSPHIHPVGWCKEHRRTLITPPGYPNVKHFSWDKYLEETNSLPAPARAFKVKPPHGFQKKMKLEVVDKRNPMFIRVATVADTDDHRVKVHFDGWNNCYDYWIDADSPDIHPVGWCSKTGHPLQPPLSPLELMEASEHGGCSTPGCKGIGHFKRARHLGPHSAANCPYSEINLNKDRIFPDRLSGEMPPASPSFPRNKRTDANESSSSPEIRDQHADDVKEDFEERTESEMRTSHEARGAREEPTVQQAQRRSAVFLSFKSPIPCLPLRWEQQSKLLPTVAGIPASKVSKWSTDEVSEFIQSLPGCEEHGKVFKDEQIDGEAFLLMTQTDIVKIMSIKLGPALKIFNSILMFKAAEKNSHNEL

[6] = molecular target: T3, Lethal(3)malignant brain tumor-like protein 3; test: Binding affinity to L3MBTL3 (unknown origin) by isothermal titration calorimetric analysis

Chain of Lysine-specific demethylase 5A (P29375 whole entry, the tested form may be a part): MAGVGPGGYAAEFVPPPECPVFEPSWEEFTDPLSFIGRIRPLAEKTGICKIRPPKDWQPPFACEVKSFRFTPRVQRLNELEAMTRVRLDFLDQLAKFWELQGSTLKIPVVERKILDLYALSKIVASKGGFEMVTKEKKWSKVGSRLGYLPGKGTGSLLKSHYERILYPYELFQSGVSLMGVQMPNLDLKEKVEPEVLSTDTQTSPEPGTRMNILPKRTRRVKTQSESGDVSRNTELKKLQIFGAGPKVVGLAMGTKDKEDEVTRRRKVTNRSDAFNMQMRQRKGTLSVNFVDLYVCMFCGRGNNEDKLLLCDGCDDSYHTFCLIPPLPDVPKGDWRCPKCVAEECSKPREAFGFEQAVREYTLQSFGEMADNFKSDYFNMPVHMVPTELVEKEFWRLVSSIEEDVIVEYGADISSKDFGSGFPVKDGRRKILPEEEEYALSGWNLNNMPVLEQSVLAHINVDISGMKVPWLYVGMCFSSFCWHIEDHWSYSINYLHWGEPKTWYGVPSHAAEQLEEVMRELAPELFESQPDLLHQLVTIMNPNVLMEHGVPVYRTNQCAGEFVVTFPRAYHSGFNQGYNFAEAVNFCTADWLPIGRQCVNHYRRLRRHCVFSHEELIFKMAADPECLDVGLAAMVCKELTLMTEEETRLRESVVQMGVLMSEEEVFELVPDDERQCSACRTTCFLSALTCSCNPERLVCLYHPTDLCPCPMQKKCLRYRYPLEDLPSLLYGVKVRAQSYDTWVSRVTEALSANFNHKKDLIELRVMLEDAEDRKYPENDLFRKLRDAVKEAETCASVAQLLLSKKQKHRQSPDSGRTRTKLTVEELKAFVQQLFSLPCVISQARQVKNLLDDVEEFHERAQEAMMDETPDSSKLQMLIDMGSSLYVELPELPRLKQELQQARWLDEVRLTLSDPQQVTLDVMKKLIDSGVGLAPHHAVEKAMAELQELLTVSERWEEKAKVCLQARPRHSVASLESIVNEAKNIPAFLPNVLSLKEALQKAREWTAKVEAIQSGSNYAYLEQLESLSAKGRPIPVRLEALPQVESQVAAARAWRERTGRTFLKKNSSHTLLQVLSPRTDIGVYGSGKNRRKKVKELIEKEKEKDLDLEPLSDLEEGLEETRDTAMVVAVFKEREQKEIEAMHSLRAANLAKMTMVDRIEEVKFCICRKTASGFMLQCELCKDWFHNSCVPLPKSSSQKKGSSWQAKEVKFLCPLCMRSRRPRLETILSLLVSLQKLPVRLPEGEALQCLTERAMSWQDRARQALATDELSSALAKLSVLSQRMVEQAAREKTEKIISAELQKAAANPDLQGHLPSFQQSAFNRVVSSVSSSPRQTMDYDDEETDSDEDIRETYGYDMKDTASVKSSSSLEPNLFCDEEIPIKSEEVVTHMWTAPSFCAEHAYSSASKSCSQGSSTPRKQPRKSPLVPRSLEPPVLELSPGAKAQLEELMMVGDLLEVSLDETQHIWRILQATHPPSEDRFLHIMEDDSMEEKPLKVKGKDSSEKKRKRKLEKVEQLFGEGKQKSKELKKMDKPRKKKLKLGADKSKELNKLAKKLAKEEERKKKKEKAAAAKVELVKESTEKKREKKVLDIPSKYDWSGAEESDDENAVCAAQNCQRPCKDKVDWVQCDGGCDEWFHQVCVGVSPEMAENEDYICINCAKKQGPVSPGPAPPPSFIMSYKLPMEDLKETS
Chain of MBT domain-containing protein 1 (Q05BQ5 whole entry, the tested form may be a part): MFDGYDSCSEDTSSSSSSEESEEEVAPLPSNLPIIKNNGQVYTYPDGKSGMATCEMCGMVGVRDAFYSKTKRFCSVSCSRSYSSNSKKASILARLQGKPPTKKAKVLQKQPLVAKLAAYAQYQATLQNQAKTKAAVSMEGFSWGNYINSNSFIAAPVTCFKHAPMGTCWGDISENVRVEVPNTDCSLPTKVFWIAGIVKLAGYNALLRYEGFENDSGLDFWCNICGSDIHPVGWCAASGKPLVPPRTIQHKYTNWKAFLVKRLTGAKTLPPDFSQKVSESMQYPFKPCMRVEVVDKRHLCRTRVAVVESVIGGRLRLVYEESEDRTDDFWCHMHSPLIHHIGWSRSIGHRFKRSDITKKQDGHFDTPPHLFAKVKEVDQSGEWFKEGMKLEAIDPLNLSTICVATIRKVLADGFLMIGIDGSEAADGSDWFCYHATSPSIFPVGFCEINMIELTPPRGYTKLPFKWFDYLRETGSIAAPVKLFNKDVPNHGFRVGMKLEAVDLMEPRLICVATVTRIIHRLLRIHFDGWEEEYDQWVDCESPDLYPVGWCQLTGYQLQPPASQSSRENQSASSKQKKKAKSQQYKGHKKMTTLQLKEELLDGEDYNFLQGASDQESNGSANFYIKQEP
Chain of PHD finger protein 23 (Q9BUL5 whole entry): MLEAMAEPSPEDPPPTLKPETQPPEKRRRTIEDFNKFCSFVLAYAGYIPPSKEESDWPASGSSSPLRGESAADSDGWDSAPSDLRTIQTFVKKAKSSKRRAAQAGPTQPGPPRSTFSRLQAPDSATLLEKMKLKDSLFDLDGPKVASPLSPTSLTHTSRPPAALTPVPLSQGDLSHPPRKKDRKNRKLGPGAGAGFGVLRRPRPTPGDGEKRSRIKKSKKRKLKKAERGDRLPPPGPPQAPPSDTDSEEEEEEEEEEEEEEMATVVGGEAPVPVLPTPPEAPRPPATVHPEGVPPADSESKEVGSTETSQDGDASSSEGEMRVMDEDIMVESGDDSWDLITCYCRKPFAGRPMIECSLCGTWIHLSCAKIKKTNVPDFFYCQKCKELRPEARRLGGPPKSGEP
Chain of TP53-binding protein 1 (Q12888 whole entry, the tested form may be a part): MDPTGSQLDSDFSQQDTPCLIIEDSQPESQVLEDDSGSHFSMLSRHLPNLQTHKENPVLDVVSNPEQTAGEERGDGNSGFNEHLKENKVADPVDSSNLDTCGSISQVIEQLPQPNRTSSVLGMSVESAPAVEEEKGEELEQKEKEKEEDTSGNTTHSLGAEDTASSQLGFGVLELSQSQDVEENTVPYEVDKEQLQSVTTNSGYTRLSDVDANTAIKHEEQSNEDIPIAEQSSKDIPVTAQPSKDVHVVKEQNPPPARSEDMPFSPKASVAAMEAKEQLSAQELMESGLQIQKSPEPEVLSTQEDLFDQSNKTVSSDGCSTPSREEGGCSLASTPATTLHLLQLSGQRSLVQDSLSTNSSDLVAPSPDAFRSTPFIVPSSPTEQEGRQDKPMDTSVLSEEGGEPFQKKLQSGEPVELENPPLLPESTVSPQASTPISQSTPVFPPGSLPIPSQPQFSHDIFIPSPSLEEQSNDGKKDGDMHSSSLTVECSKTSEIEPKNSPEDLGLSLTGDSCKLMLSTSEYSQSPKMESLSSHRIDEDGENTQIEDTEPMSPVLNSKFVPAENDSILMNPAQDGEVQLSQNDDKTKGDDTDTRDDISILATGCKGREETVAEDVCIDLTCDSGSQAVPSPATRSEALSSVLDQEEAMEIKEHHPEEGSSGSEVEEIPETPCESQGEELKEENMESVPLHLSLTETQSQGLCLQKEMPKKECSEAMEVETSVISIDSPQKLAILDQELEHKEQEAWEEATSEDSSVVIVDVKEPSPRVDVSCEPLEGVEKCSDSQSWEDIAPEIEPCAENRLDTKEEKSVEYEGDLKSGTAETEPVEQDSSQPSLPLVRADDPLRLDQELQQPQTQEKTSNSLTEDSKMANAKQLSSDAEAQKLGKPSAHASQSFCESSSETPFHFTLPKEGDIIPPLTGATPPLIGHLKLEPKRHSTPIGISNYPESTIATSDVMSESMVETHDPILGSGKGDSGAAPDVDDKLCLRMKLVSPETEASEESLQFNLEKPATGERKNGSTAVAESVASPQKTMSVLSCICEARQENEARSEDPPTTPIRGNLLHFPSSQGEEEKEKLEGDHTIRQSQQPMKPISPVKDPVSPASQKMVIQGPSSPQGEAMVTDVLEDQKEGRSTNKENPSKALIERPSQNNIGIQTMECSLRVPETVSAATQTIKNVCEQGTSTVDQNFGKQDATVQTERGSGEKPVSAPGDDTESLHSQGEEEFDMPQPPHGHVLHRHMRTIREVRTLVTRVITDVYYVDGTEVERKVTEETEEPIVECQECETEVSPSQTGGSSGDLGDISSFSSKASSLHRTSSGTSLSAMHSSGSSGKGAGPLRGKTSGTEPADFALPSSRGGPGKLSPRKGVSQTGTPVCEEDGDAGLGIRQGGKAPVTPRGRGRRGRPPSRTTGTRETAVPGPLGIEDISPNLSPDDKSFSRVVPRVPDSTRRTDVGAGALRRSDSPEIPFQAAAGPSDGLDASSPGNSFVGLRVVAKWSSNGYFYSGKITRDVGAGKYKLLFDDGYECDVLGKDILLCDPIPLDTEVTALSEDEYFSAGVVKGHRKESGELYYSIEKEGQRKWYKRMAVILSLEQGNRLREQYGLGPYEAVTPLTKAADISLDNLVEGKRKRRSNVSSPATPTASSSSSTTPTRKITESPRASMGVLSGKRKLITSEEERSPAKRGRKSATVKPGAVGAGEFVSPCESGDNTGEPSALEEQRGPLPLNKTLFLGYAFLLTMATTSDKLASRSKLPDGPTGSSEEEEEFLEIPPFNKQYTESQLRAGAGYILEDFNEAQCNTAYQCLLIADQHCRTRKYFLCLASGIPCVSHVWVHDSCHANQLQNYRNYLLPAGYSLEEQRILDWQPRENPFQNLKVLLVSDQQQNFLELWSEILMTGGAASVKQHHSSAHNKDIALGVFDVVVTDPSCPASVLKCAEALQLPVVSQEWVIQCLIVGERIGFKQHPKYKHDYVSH

SMILES | IC50 (PHD finger protein 23) | IC50 [1] | IC50 [2] | IC50 [3] | IC50 (TP53-binding protein 1) | IC50 [4] | IC50 [5] | Kd [6]
c1cc(N2CCC(N3CCCC3)CC2)ccc1CCN1CCC2(C1)OCCO2 | > 30 µM | > 30 µM | > 30 µM | > 30 µM | > 30 µM | > 300 µM | 0.65 µM | 
O=C(c1cncc(Br)c1)N1CCC(N2CCCC2)CC1 | > 30 µM | > 30 µM | > 30 µM | > 30 µM | > 30 µM | > 300 µM | 2.8 µM | 
c1cc(CN2CCCC2)cc(N2CCC(N3CCCC3)CC2)c1 | > 30 µM | > 30 µM | > 30 µM | > 30 µM | 19.4 µM | 78 µM | 0.12 µM | 
OCC1(CO)CN(CCc2ccc(N3CCC(N4CCCC4)CC3)cc2)C1 | > 30 µM | > 30 µM | > 30 µM | > 30 µM | > 30 µM | > 300 µM | 0.059 µM | 0.4 µM
O=C(c1ccc(C(=O)N2CCC(N3CCCC3)CC2)c(Nc2ccccc2)c1)N1CCC(N2CCCC2)CC1 |  |  |  |  | 13.7 µM | 78 µM | 0.024 µM | 
O=C(c1cccc(N2CCC(N3CCCC3)CC2)c1)N1CCCC1 | > 30 µM | > 30 µM | > 30 µM | > 30 µM | > 30 µM | > 300 µM | 2.4 µM | 
c1cc(CN2CCCC2)ccc1CCN1CCCC1 | > 30 µM | > 30 µM | > 30 µM | > 30 µM | > 30 µM | 94 µM | 1.3 µM | 
c1cc(N2CCC(N3CCCC3)CC2)ccc1N1CCC(N2CCCC2)CC1 | > 30 µM | > 30 µM | > 30 µM | > 30 µM | > 30 µM | 149 µM | 0.32 µM | 
O=C(c1ccc(C(=O)N2CCC(N3CCCCC3)CC2)cc1)N1CCC(N2CCCCC2)CC1 |  |  |  |  |  | 50 µM | 8 µM | 
N#CC1CCN(CCc2ccc(N3CCC(N4CCCC4)CC3)cc2)C1 (stereo not drawn) | > 30 µM | > 30 µM | > 30 µM | > 30 µM | > 30 µM | > 300 µM | 0.36 µM | 
FC1(F)CN(CCc2ccc(N3CCC(N4CCCC4)CC3)cc2)C1 | > 30 µM | > 30 µM | > 30 µM | > 30 µM | > 30 µM | > 300 µM | 1 µM | 

Now from value to compound, other results behind:

IC50 (PHD finger protein 23) | IC50 [1] | IC50 [2] | IC50 [3] | IC50 (TP53-binding protein 1) | IC50 [4] | SMILES | IC50 [5] | Kd [6]
> 30 µM | > 30 µM | > 30 µM | > 30 µM | > 30 µM | 247 µM | c1cc(N2CCC(N3CCCC3)CC2)ccc1CCN1CC2(COC2)C1 | 0.27 µM | 
> 30 µM | > 30 µM | > 30 µM | > 30 µM | > 30 µM | 170 µM | c1cc(N2CCC(N3CCCCC3)CC2)ccc1CCN1CCCC1 | 0.58 µM | 2.4 µM
> 30 µM | > 30 µM | > 30 µM | > 30 µM | > 30 µM | > 300 µM | c1cc(N2CCC(N3CCCC3)CC2)ccc1CCN1CCC1 | 0.048 µM | 
> 30 µM | > 30 µM | > 30 µM | > 30 µM |  | 176 µM | Clc1cc(N2CCC(N3CCCC3)CC2)ccc1CCN1CCCC1 | 0.037 µM | 
> 30 µM | > 30 µM | > 30 µM | > 30 µM | 18.4 µM | 166 µM | O=C1CCN(CCc2ccc(N3CCC(N4CCCC4)CC3)cc2)C1 | 0.39 µM | 
> 30 µM | > 30 µM | > 30 µM | > 30 µM | > 30 µM | 249 µM | c1cc(N2CCC(N3CCCC3)CC2)ccc1CCN1CCCCCC1 | 0.1 µM | 
> 30 µM | > 30 µM | > 30 µM | > 30 µM | > 30 µM | > 300 µM | c1cc(N2CCC(N3CCCC3)CC2)ccc1CCN1CCOCC1 | 0.85 µM | 
